DDE Tn6 FP inh = inhibitors of Tn6 peptide binding to fibrin DD(E), primary screen, biochemical, fluorescence polarization, human fibrin, Tn6 probe; inhibition, % at 8.3 µM; Fibrin DD(E) TRITC-Tn6 fluorescence polarization displacement; hit rate 0.21% among 370,000; Fibrinogen beta chain (Homo sapiens), P02675;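 active means inhibition above a per-campaign cutoff: mean of compounds within control limits plus 3 SD, cut at about 15% in these data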
HTRA1 inhibitor = HTRA1 serine protease inhibitors, primary screen, biochemical, fluorescence polarization, HTS | Q92743 | recombinant HTRA1, FP-rhodamine activity-based probe | inhibition, % at 5.96 µM | hit rate 0.5% among 340,000 | AID 504803, 2011; in the data active means inhibition above about 36%
TCR-CD3 inh = inhibitors of human TCR-CD3 interaction, primary screen, biochemical, fluorescence, TAMRA-labeled TCR probe; inhibition, % at 9.4 µM; hit rate 0.37% among 360,000; T-cell receptor (TCR); in the data active means inhibition above about 19%;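 further: recombinant mutant TCR 2C K166C tagged with TAMRA read by polarization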
mABHD4 FP = ABHD4 inhibitors, primary screen, biochemical, fluorescence polarization, mouse | purified mABHD4, FP-Rh probe fluorescence polarization | AID 720543, 2013 | hit rate 0.54% among 370,000 | (Lyso)-N-acylphosphatidylethanolamine lipase (Mus musculus), Q8VD66 | inhibition, % at 8.92 µM;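 active means inhibition exceeding the mean over every tested compound plus 3 SD, cut at about 30% in these data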
Target sequence (Q8VD66 whole entry, looked up): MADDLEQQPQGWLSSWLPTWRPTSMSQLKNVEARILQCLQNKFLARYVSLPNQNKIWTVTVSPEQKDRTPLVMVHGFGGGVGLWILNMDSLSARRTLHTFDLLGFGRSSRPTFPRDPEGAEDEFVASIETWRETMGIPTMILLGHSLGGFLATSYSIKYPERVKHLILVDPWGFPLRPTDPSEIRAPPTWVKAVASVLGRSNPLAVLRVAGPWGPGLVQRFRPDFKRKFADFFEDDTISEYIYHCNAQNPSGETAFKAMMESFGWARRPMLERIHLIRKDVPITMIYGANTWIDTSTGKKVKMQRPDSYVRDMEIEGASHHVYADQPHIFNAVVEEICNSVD
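system = mouse ABHD4 enzyme, wild type | medium = HEPES pH 7.0, NaCl, Pluronic buffer | also added = FP-Rh probe | incubation = Enzyme–compound pre-incubation 45 min, then probe 60 min, both 25 °C | technique = fluorescence polarization, excitation 525 nm, emission 598 nm, BODIPY TMR filters | controls = S159A mutant high control, sample median low control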
DDE Tn7 FP inh = inhibitors of Tn7 peptide binding to fibrin DD(E), primary screen, biochemical, fluorescence polarization, human fibrin, Tn7 probe; Fibrinogen beta chain (Homo sapiens), P02675; FP displacement of FITC-Tn7 peptide from fibrin DD(E); 0% = median of compound wells per plate; inhibition, % at 8.3 µM; hit rate 0.13% among 370,000;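 active means inhibition above the mean of compounds falling within the control limits plus 3 SD of them, cut at about 14% in these data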
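Assay system: Human clot-derived fibrin DD(E) complex | Buffer or medium: Tris/NaCl/CaCl2 buffer, pH 7.8 | Repeats: One replicate per compound | Benchmarks: Aha-Tn7 high control | Measure: % inhibition scaled between sample-field median and high-control FP | Schedule: 10 min plus 3 h, room temperature | Signal: Fluorescence polarization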
ABHD4 confirm = ABHD4 inhibitors, retest, confirmation, biochemical, fluorescence polarization, mouse; purified mABHD4, FP-Rh probe fluorescence polarization; inhibition, % at 8.92 µM; hit rate 55% among 1,800; AID 720658, 2013; shares compounds with mABHD4 FP;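 active means mean inhibition across replicates above the hit cutoff set in the primary screen, cut at about 30% in these data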
Each line names hits and unclear results; the compound was inactive in the other large screens (follow-up assays come after a bar, where shown). An excerpt weighted towards active compounds, which were near 1.3% of everything screened.

O=C(CC1C(=O)NCCN1Cc1ccc(-c2ccccc2)cc1)NCCc1ccccn1 (stereo unspecified)	none
N#C/C(=C(/O)c1ccc2c(c1)OCO2)c1nc2cc(C(F)(F)F)ccc2s1	mABHD4 FP 33 | ABHD4 confirm inactive
O=c1oc2ccccc2nc1/C=C(O)/C=C\c1ccccc1	mABHD4 FP 32.8 | ABHD4 confirm inactive
CN(Cc1ccccc1)C(=O)C1CCN(S(=O)(=O)c2ccc(-n3cnnn3)cc2)CC1	none
Cc1cc(Br)cn2c(Cc3ccsc3)c(-c3ccccc3)nc12	none (no result: HTRA1 inhibitor)
CCOC(=O)c1cc(C(=O)n2cc(Cl)cn2)nn1C	none
O=CN1CCN(C(=S)NC(=O)c2ccc(Cl)cc2)CC1	none
CC(C)C(=O)NC(c1ccco1)c1ccc2cccnc2c1O (stereo unspecified)	none
CN(C)CCCn1c(SCC(=O)Nc2nc(-c3cccc(Br)c3)cs2)nc2ccccc2c1=O	none
CCCC(C(=O)O)N1C(=O)/C(=C2\C(=O)N(C)c3ccccc32)SC1=S (stereo unspecified)	mABHD4 FP 41 | ABHD4 confirm 58
CC(=O)c1ccc(NC(=O)CSc2nnc(-c3ccco3)c(-c3ccco3)n2)cc1	mABHD4 FP 45 | ABHD4 confirm 30
COc1cccc(C(=O)OCC(=O)NC23CC4CC(CC(C4)C2)C3)c1	none
CCCCn1c(N)c(N(CC(C)C)C(=O)C2CCCO2)c(=O)[nH]c1=O (stereo unspecified)	mABHD4 FP 32 | ABHD4 confirm inactive
Brc1ccc(-c2csc(N3CCNCC3)n2)cc1	mABHD4 FP 61 (no result: HTRA1 inhibitor, TCR-CD3 inh) | ABHD4 confirm 75
O=C(Cc1cccs1)Nc1ccc(S(=O)(=O)N2CCCC2)cc1	none
S=c1[nH]nc(COc2ccccc2)n1/N=C/c1ccccc1Br	none
COc1ccc(NC(=O)c2cc(-c3cccs3)on2)c(OC)c1	none
CCCCn1c(N)c(N(CC(C)C)C(=O)c2ccc(N3C(=O)CCC3=O)cc2)c(=O)[nH]c1=O	mABHD4 FP 35 | ABHD4 confirm inactive
COc1ccc(C)cc1S(=O)(=O)Nc1cccc(-c2cn3cccnc3n2)c1	none
COc1ccc(Cn2c(O)c(/C=N/NC(=O)c3cccnc3)c3ccccc3c2=O)cc1	mABHD4 FP 31.5 | ABHD4 confirm 44.9
Cc1cccc2c(N=Nc3ccc(S(=O)(=O)Nc4ccc(Cl)cc4)cc3[N+](=O)[O-])c(O)[nH]c12	mABHD4 FP 40.0 | ABHD4 confirm 38.3
CCOC(=O)C1=C(C)NC2=C(C(=O)c3ccccc32)C1c1ccc(O)cc1 (stereo unspecified)	mABHD4 FP 43 | ABHD4 confirm 49
Oc1ccc(Nc2ccc3ccccc3c2)cc1	mABHD4 FP 39 (no result: HTRA1 inhibitor) | ABHD4 confirm 56
Cn1c(=O)c2c(nc(SCC(=O)O)n2Cc2cc3c(cc2Cl)OCO3)n(C)c1=O	none
COC(=O)C1=C(C)N(Cc2ccc(C(F)(F)F)cc2)C(=NCc2ccccc2)NC1c1cccc(Cl)c1 (stereo unspecified)	mABHD4 FP 37 (no result: HTRA1 inhibitor) | ABHD4 confirm 44
CN1c2ccccc2Sc2cc(N)ccc21	mABHD4 FP 37 | ABHD4 confirm 63
Cc1ccc(C(=O)C(C)OC(=O)CNC(=O)c2ccc(Br)o2)cc1 (stereo unspecified)	none
O=C(NCCNC(=O)Oc1cccc2ccccc12)Oc1cccc2ccccc12	none
CCCNC(=O)COC(=O)c1ccc(N2CCCC2)c([N+](=O)[O-])c1	none
Cc1ccccc1NC(=O)Cc1nc(COC(=O)c2cccc([N+](=O)[O-])c2)cs1	mABHD4 FP 54.0 | ABHD4 confirm 41.5
CCOC(=O)C1CCN(C2=C(NS(=O)(=O)c3ccc(Cl)cc3)C(=O)c3ccccc3C2=O)CC1	mABHD4 FP 41 | ABHD4 confirm 58
COc1ccc(Nc2nc3ccc(OC)cc3s2)cc1	none
COC(=O)C1=C(C)N(Cc2ccc(C(F)(F)F)cc2)C(=NCc2ccccc2)NC1c1ccc(C(F)(F)F)cc1 (stereo unspecified)	mABHD4 FP 31 (no result: HTRA1 inhibitor) | ABHD4 confirm 39

Bioassay records deposited in PubChem by The Scripps Research Institute Molecular Screening Center.
